An excerpt weighted towards active compounds, which were near 1.9% of everything screened.
DDE Tn7 FP inh = inhibitors of Tn7 peptide binding to human fibrin DD(E); P02675; FP displacement of FITC-Tn7 peptide from fibrin DD(E); 0% = median of compound wells per plate; inhibition, % at 8.3 µM; 0.13% of 370,000 active;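 active means inhibition above the mean of compounds falling within the control limits plus 3 SD of them, cut at about 14% in these data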
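Test system: human clot-derived fibrin DD(E) complex / Quantity: 2 µM final DD(E) protein / Incubation: 10 min plus 3 h, room temperature / Measured by: fluorescence polarization / Benchmarks: high control of 10 µM Aha-Tn7 peptide / Replicates: singlicate testing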
MBD2 inh = blocks human MBD2 binding to methylated DNA | TR-FRET, MBD2 binding to methylated oligonucleotide | 0.31% of 370,000 active | Q9UBB5 | inhibition, % at 4.4 µM | AID 686964; in the data active means inhibition above about 13%
TDP2 absorb = blocks human TDP2 phosphodiesterase activity. O95551. recombinant TDP2, T5PNP hydrolysis, p-nitrophenol absorbance 415 nm. inhibition, % at 12.8 µM. 0.34% of 370,000 active;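 active means inhibition above the mean of all tested compounds plus 3 SD, set per campaign, cut at about 25% in these data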
Target sequence (O95551 whole entry, looked up): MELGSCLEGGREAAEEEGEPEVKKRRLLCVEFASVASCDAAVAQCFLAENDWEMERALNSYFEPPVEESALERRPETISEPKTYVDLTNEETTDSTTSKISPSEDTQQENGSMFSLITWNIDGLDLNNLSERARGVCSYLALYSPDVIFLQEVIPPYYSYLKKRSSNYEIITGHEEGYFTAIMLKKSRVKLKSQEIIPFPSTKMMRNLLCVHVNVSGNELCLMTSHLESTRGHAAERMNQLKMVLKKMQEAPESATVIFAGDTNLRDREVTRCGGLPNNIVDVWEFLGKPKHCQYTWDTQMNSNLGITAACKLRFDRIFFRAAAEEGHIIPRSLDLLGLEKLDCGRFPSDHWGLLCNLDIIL
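System – recombinant human TDP2 · Quantity – TDP2 enzyme at 120 nM final · Doses – single concentration, 12.8 µM nominal, with 1% DMSO · Incubation – 2 h at 37 °C · Measured by – epi absorbance of p-nitrophenol freed from T5PNP by hydrolysis · Read-out – % inhibition relative to enzyme-containing and enzyme-free wells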
UHRF1 binding = human UHRF1 methylated DNA binding inhibitors | Q96T88 | UHRF1 binding to methylated oligo, TR-FRET | inhibition, % at 4.4 µM | 0.75% of 370,000 active | AID 687016; in the data active means inhibition above about 21%;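 further: UHRF1 SRA domain binding a hemimethylated CpG hairpin DNA probe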
LEDGF integ inh = blocks HIV-1 LEDGF/p75-dependent DNA integration; TR-FRET IN-LEDGF/p75 DNA integration, Eu/Cy5; inhibition, % at 3.7 µM; 0.64% of 370,000 active; AID 743269;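 active means inhibition above the screen-wide mean plus 3 SD, cut at about 13% in these data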;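 further: signal is the Cy5 over europium emission ratio at 671 and 618 nm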
Tn6 DDE FP = inhibitors of Tn6 peptide binding to human fibrin DD(E); Fibrin DD(E) TRITC-Tn6 fluorescence polarization displacement; inhibition, % at 8.3 µM; 0.21% of 370,000 active; AID 720509;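 active means inhibition above a per-campaign cutoff: mean of compounds within control limits plus 3 SD, cut at about 15% in these data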
Hits are given with their value.

Results for CCCn1c(CN(C)Cc2ccccc2)nc2c1c(=O)n(C)c(=O)n2C ?
DDE Tn7 FP inh: inactive; MBD2 inh: inactive; TDP2 absorb: inactive; UHRF1 binding: inactive; LEDGF integ inh: inactive; Tn6 DDE FP: inactive

Results for CCOC(=O)C1=CCN(S(=O)(=O)c2ccccc2Br)C1c1ccc(Cl)cc1 (centres undefined) ?
DDE Tn7 FP inh: inactive; MBD2 inh: inactive; TDP2 absorb: inactive; UHRF1 binding: inactive; LEDGF integ inh: inactive; Tn6 DDE FP: inactive

What do the screens show for `O=C(NCCCc1ccccc1)C1CCC(=O)N(Cc2ccc(Cl)cc2)C1` (centres undefined)?
DDE Tn7 FP inh: inactive; MBD2 inh: inactive; TDP2 absorb: inactive; UHRF1 binding: 21; LEDGF integ inh: inactive; Tn6 DDE FP: inactive

What do the screens show for `Cc1ccc(NC(=O)N2CCC(c3nc4ccc(Cl)cc4[nH]3)CC2)cc1F`?
DDE Tn7 FP inh: inactive; MBD2 inh: inactive; TDP2 absorb: inactive; UHRF1 binding: inactive; LEDGF integ inh: inactive; Tn6 DDE FP: inactive

Results for CC1CC(C)CN(C(=O)c2ccc(CSc3nc4ccncc4[nH]3)cc2)C1 (centres undefined) ?
DDE Tn7 FP inh: inactive; MBD2 inh: inactive; TDP2 absorb: inactive; UHRF1 binding: 34; LEDGF integ inh: inactive; Tn6 DDE FP: inactive

What do the screens show for `C=CC#CC[N+]1(CC#Cc2ccccc2)CCOCC1`?
DDE Tn7 FP inh: inactive; MBD2 inh: 20; TDP2 absorb: inactive; UHRF1 binding: inactive; LEDGF integ inh: inactive; Tn6 DDE FP: inactive

Results for COC(=O)Cc1nnn2c1CC(OC)c1cc(Br)ccc1-2 (centres undefined) ?
DDE Tn7 FP inh: inactive; MBD2 inh: inactive; TDP2 absorb: inactive; UHRF1 binding: inactive; LEDGF integ inh: inactive; Tn6 DDE FP: inactive

Results for CN(C)c1ccccc1-c1cc(NC=O)c2ncc(-c3cccc(C(F)(F)F)c3)n2c1 ?
DDE Tn7 FP inh: inactive; MBD2 inh: 42; TDP2 absorb: inactive; UHRF1 binding: inactive; LEDGF integ inh: inactive; Tn6 DDE FP: 34

What do the screens show for `COc1cccc(NC(=O)C2CCCN2C(=O)NC2CCC(C)CC2)c1` (centres undefined)?
DDE Tn7 FP inh: inactive; MBD2 inh: inactive; TDP2 absorb: inactive; UHRF1 binding: inactive; LEDGF integ inh: inactive; Tn6 DDE FP: inactive

Results for O=C1NC(c2ccccc2)=N/C1=C/c1ccco1 ?
DDE Tn7 FP inh: inactive; MBD2 inh: inactive; TDP2 absorb: inactive; UHRF1 binding: inactive; LEDGF integ inh: inactive; Tn6 DDE FP: inactive

How did C[C@H]1CCCN1c1ccc2c(c1)OCCCN(C1CC1)S2(=O)=O do in these assays?
DDE Tn7 FP inh: inactive; MBD2 inh: inactive; TDP2 absorb: inactive; UHRF1 binding: inactive; LEDGF integ inh: inactive; Tn6 DDE FP: inactive

Results for O=C(NCCc1ccccc1Cl)C1CCC(=O)N(Cc2ccc(Cl)cc2)C1 (centres undefined) ?
DDE Tn7 FP inh: inactive; MBD2 inh: inactive; TDP2 absorb: inactive; UHRF1 binding: inactive; LEDGF integ inh: inactive; Tn6 DDE FP: inactive

How did CCOC(=O)c1c(C)n(O)c2ccc(Cl)cc2c1=O do in these assays?
DDE Tn7 FP inh: inactive; MBD2 inh: inactive; TDP2 absorb: inactive; UHRF1 binding: 25; LEDGF integ inh: inactive; Tn6 DDE FP: inactive

Results for COc1ccc(S(=O)(=O)N2CCN(CC(=O)c3ccc(O)c(O)c3)CC2)cc1 ?
DDE Tn7 FP inh: inactive; MBD2 inh: inactive; TDP2 absorb: inactive; UHRF1 binding: inactive; LEDGF integ inh: 61; Tn6 DDE FP: inactive

How did CCC(C)n1c(SC(C)C#N)nc2ccccc2c1=O (centres undefined) do in these assays?
DDE Tn7 FP inh: inactive; MBD2 inh: inactive; TDP2 absorb: inactive; UHRF1 binding: 28; LEDGF integ inh: inactive; Tn6 DDE FP: inactive

Results for CCOc1cc(C(=O)NC)cc(Br)c1OCc1ccccc1 ?
DDE Tn7 FP inh: inactive; MBD2 inh: inactive; TDP2 absorb: inactive; UHRF1 binding: 48; LEDGF integ inh: inactive; Tn6 DDE FP: inactive

Results for OC(c1ccccc1)(c1ccccc1)C1CCN(CCCOc2ccc(-c3cncnc3)cc2)CC1 ?
DDE Tn7 FP inh: inactive; MBD2 inh: inactive; TDP2 absorb: inactive; UHRF1 binding: inactive; LEDGF integ inh: inactive; Tn6 DDE FP: inactive

How did CC1=C(C(=O)N(C)C)CC(CC(=O)NCCc2ccccn2)C(=O)N1CCCN1CCCC1=O (centres undefined) do in these assays?
DDE Tn7 FP inh: inactive; MBD2 inh: inactive; TDP2 absorb: inactive; UHRF1 binding: 25; LEDGF integ inh: inactive; Tn6 DDE FP: inactive

How did COC(=O)C1=C(C)N(Cc2cccc(C(F)(F)F)c2)C(=NCC2CC2)NC1c1cccc(F)c1 (centres undefined) do in these assays?
DDE Tn7 FP inh: inactive; MBD2 inh: inactive; TDP2 absorb: inactive; UHRF1 binding: inactive; LEDGF integ inh: inactive; Tn6 DDE FP: inactive

How did C=CCN1[C@H](C)COc2cc(N3CCSCC3)ccc2S1(=O)=O do in these assays?
DDE Tn7 FP inh: inactive; MBD2 inh: inactive; TDP2 absorb: inactive; UHRF1 binding: inactive; LEDGF integ inh: inactive; Tn6 DDE FP: inactive

How did C[C@@H]1CCCCO[C@@H](CN(C)C(=O)CCC(F)(F)F)[C@@H](C)CN([C@H](C)CO)C(=O)c2cc(NS(=O)(=O)c3cccs3)ccc2O1 do in these assays?
DDE Tn7 FP inh: inactive; MBD2 inh: inactive; TDP2 absorb: inactive; UHRF1 binding: 22.0; LEDGF integ inh: inactive; Tn6 DDE FP: inactive

Results for O=C(Nc1ccc(Cl)cn1)c1ccccc1SCc1ccccc1 ?
DDE Tn7 FP inh: inactive; MBD2 inh: inactive; TDP2 absorb: inactive; UHRF1 binding: inactive; LEDGF integ inh: inactive; Tn6 DDE FP: inactive

How did CCOC(=O)C1=C(COC(=O)c2cccc(NC(C)=O)c2)NC(=O)NC1C (centres undefined) do in these assays?
DDE Tn7 FP inh: inactive; MBD2 inh: inactive; TDP2 absorb: inactive; UHRF1 binding: inactive; LEDGF integ inh: inactive; Tn6 DDE FP: inactive

How did Cc1ccc(/C=C/S(=O)(=O)NCC(=O)OCC(=O)Nc2ccc(C(N)=O)cc2)cc1 do in these assays?
DDE Tn7 FP inh: inactive; MBD2 inh: inactive; TDP2 absorb: inactive; UHRF1 binding: 23; LEDGF integ inh: inactive; Tn6 DDE FP: inactive

What do the screens show for `CC(c1ccco1)N(C(=O)c1ccccc1NS(=O)(=O)c1ccc(Cl)cc1)c1ccccn1` (centres undefined)?
DDE Tn7 FP inh: inactive; MBD2 inh: inactive; TDP2 absorb: inactive; UHRF1 binding: inactive; LEDGF integ inh: inactive; Tn6 DDE FP: inactive

How did COC(=O)[C@]12C[C@H](CC(=O)NCCCN3CCCC3=O)C(=O)N(Cc3ccccc3)C1=C[C@H](C(C)(C)C)O[C@@H]2C do in these assays?
DDE Tn7 FP inh: inactive; MBD2 inh: inactive; TDP2 absorb: inactive; UHRF1 binding: inactive; LEDGF integ inh: inactive; Tn6 DDE FP: inactive
